Results reported in PMC10438863 (Journal of Enzyme Inhibition and Medicinal Chemistry, 2023).

Tests used:
Hela = assay: CCK-8 antiproliferative assay, Hela; assay type: cell-based; settings: read-out: IC50 (µM) Hela; Hela; CCK-8, 72 h; mean ± SD
Method in brief: (§1)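 Cells were grown in RPMI-1640 with 10% FBS at 37 °C in 5% CO2. About 3.5 × 10^3 cells/well were seeded, grown 24 h, then given test compound at several concentrations for 72 h in triplicate wells. CCK-8 was added for 2–3 h and OD read at 450 nm to give inhibition rate or IC50. K562 screen: mean of ≥2 independent experiments. Five-line panel: mean ± SD of three.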

[1] = system: Cyclin B1, Cdc-2 and Cdc-25c; assay: Western blot of G2/M phase associated proteins; assay type: cell-based; settings: K562; 48 h; western blotting; dose-dependent
Method in brief: (§2)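 K562 cells were treated with or without test compound at several concentrations for 48 h. They were lysed in cold buffer with PMSF and centrifuged at 14,000 rpm for 15 min, and protein was quantified by BCA. Equal protein was run on SDS-PAGE, blotted to PVDF, blocked in 5% skim milk for 2 h, probed overnight at 4 °C, then secondary antibody for 1–2 h, and detected by ECL with densitometry. Targets: Cdc-2, Cyclin B1, Cdc25c; Bad, Bax, Bcl-2, Bcl-xl; GAPDH reference.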

HUVECs [2] = assay: HUVEC tube formation assay on Matrigel; assay type: cell-based, human; settings: 60 nM
K562 cell line = assay: CCK-8 antiproliferative assay, K562; assay type: cell-based; settings: K562, CCK-8, 72 h
Method in brief: as §1

MDA-MB-231 cells [3] = assay: Transwell migration assay; assay type: cell-based; settings: 60 nM, untreated 231.3 ± 12.2
[4] = system: colchicine binding site on tubulin; assay: [3H]-colchicine competition scintillation proximity assay; settings: tubulin 1 µM, [3H]-colchicine 5 µM
Method in brief: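 Competition scintillation proximity assay. Test compound was added to buffer (80 mM PIPES pH 6.8, 1 mM EGTA, 1 mM MgCl2, 10% glycerol, 1 mM GTP) containing tubulin 1 µM, then [3H]-colchicine 5 µM. After 2 h incubation, streptavidin-labelled SPA beads were added and radioactivity counted. Percent inhibition of colchicine binding was reported as mean ± SD of three independent experiments.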

H22 allograft = H22 allograft mice model, in vivo antitumor effect; settings: 20 mg/kg i.v. once a day, three weeks
Method in brief: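 H22 cells in log phase (1 × 10^7 cells/mL, 0.1 ml) were injected s.c. into the right flank. Tumour size and body weight were recorded every two days. Mice were sacrificed at about 21 days. TGI (%) = (1 − Wt/Wc) × 100, using mean tumour weights.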

Bcl-2 protein family = assay: Western blot of apoptosis associated proteins; assay type: cell-based; settings: K562, 48 h, western blotting
Method in brief: as §2

K562 cells [5] = assay: Hoechst 33342 staining; assay type: cell-based; settings: 48 h
[6] = H&E staining of vital organs, in vivo safety; settings: mice; 20 mg/kg; heart, liver, spleen, lung, kidney
Method in brief: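 Heart, liver, spleen, lung and kidney came from the H22 allograft mice at sacrifice: vehicle, CA-4 20 mg/kg and test compound 20 mg/kg groups. Organs were fixed in 4% paraformaldehyde overnight, paraffin-embedded, sectioned and stained with haematoxylin and eosin.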

MDA-MB-231 cells [7] = assay: Transwell invasion assay; assay type: cell-based; settings: 60 nM, untreated 81.3 ± 5.7
HUVEC = assay: Inhibition of HUVEC proliferation; assay type: cell-based, human; settings: read-out: IC50 in inhibiting the proliferation of HUVEC
K562 cells [8] = assay: Annexin V-FITC/PI apoptosis flow cytometry; assay type: cell-based; settings: 60 nM, 48 h, control 2.47%
K562 cells [9] = assay: PI cell cycle flow cytometry; assay type: cell-based; settings: 48 h, untreated 12.99 ± 0.26%
HUVECs [10] = assay: HUVEC wound healing assay; assay type: cell-based, human; settings: 24 h, dose-dependent
Method in brief: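 HUVECs were seeded at 5 × 10^5 cells/well overnight and incubated with or without test compound at several concentrations for 24 h. The monolayer was then scratched with a pipette tip and washed with PBS. The wound was imaged at 100× and imaged again after a further 24 h of culture.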

H22 tumour = assay: Immunohistochemistry of tumour tissue; assay type: in vivo, mice; settings: H22 tumours; 20 mg/kg; IHC; vs control group
Method in brief: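 Tumours came from the vehicle, CA-4 20 mg/kg and test compound 20 mg/kg allograft groups. They were fixed in 4% paraformaldehyde overnight, paraffin-embedded and sectioned. Sections were blocked with 1% BSA for 20 min, incubated with CD31 or Ki67 primary antibody overnight at 4 °C, then HRP goat anti-rabbit for 1 h, developed with DAB and counterstained with haematoxylin. CD31 staining gave microvessel density.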

K562 cells [11] = assay: Confocal immunofluorescence assay of microtubule networks; assay type: cell-based; settings: 48 h, 15, 30, 60 nM
normal cell line HFL-1 = assay: CCK-8 assay, normal cell line HFL-1; assay type: cell-based; settings: read-out: IC50 (µM) HFL-1; normal cell line HFL-1; CCK-8, 72 h; mean ± SD
Method in brief: as §1

H22 = assay: CCK-8 antiproliferative assay, H22; assay type: cell-based, mouse; settings: read-out: IC50 (µM) H22; H22; CCK-8, 72 h; mean ± SD
Method in brief: as §1

A549 = assay: CCK-8 antiproliferative assay, A549; assay type: cell-based; settings: read-out: IC50 (µM) A549; A549; CCK-8, 72 h; mean ± SD
Method in brief: as §1

IC50 (Hela): 0.078 ± 0.005 µM | IC50 (K562 cell line; read-out: IC50 (µM) K562, mean ± SD): 0.028 ± 0.007 µM | Inhibition (%) of colchicine binding ([4]; compound 1 µM): 59.81 ± 3.84% | Inhibition (%) of colchicine binding ([4]; compound 5 µM): 71.43 ± 1.03% | IC50 (A549): 0.087 ± 0.009 µM
Substance: 2-methoxy-4-((4,5,6-trimethoxy-2,3-dihydro-1H-inden-2-yl)methyl)phenol [Compound 12d]
expression levels of Cyclin B1, Cdc-2 and Cdc-25c [1]: down-regulate | tube formation (capillary-like tubular networks) of HUVECs (HUVECs [2]): almost all of the tube-like structure was broken | Inhibition rate (%) (K562 cell line; 0.1 µM): 78.82% | Inhibition rate (%) (K562 cell line; 1 µM): 80.57% | number of migrated cells (MDA-MB-231 cells [3]): 124.0 ± 9.2 | body weight (H22 allograft): no obvious body weight loss | tumour growth inhibition (TGI) value (H22 allograft; by tumour weight): 74.94% | expression of antiapoptotic proteins Bcl-2 and Bcl-xl (Bcl-2 protein family): downregulated | expression level of proapoptotic proteins Bax and Bad (Bcl-2 protein family; dose-dependent): upregulated | apoptosis morphology and nucleus changes (K562 cells [5]): induced K562 cells nuclear fragmentation and cell morphology changes | pathological damage of vital organs (H&E) [6]: without obvious pathological damage | number of invaded cells (MDA-MB-231 cells [7]): 51.3 ± 2.5 | IC50 (HUVEC): 2260 ± 380 nM | percent of total apoptosis cells (K562 cells [8]): 57.90% | population at the G2/M phase (K562 cells [9]; 15 nM): 16.07 ± 0.83% | population at the G2/M phase (K562 cells [9]; 30 nM): 21.23 ± 1.14% | population at the G2/M phase (K562 cells [9]; 60 nM): 24.66 ± 0.63% | wound healing effect of HUVECs (HUVECs [10]): the wound healing effect was disrupted | Ki67-positive cells (H22 tumour): decreased number of Ki-67 positive cells | microvessel density (MVD), CD31 (H22 tumour): lower MVD level | effect on microtubule networks (K562 cells [11]): caused disorder and destruction of microtubule networks | IC50 (normal cell line HFL-1): 0.271 ± 0.031 µM | IC50 (H22): 0.068 ± 0.008 µM
